Test: SAD study: safety and tolerability
Format: in vivo, human
Conditions: for Abdominal pain TEAE, events / Abdominal pain TEAE, participants / Any event TEAE, events / Any event TEAE, participants / Diarrhea TEAE, events / Diarrhea TEAE, participants / Dysgeusia TEAE, events / Dysgeusia TEAE, participants / Gastrointestinal disorders TEAE, events / Gastrointestinal disorders TEAE, participants / Headache TEAE, events / Headache TEAE, participants / Hypoaesthesia oral TEAE, events / Hypoaesthesia oral TEAE, participants / Infections and infestations TEAE, events / Infections and infestations TEAE, participants / Insomnia TEAE, events / Insomnia TEAE, participants / Nasopharyngitis TEAE, events / Nasopharyngitis TEAE, participants / Nervous system disorders TEAE, events / Nervous system disorders TEAE, participants / Psychiatric disorders TEAE, events / Psychiatric disorders TEAE, participants / Rash TEAE, events / Rash TEAE, participants / Skin and subcutaneous tissue disorders TEAE, events / Skin and subcutaneous tissue disorders TEAE, participants / Tooth infection TEAE, events / Tooth infection TEAE, participants: N = 6
Procedure, shortened: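 Healthy males aged 18–55 with BMI 18–30 kg/m² were followed through dosing and a 6–8-day follow-up. Checks: physical examination, clinical laboratory tests, vital signs and 12-lead ECG, with adverse events coded in MedDRA. Events of special interest: ALT ≥2×ULN, QTcF ≥500 ms, Grade ≥2 photosensitivity, symptomatic overdose. Treatment-emergent events were summarised descriptively by organ class, preferred term and dose level for all exposed participants.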

CN1C(=O)c2cccc(OC(F)F)c2[C@H]2C[C@@H]1c1nc3ccc(-c4cnc(C5(N)CCC5)nc4)cc3n12 [Balinatunfib]
2: Dysgeusia TEAE, events (SAD 400 mg)
13.9%: participants with at least one TEAE (SAD, all balinatunfib groups (five of 36))
4: Any event TEAE, events (SAD 400 mg)
well tolerated: tolerability (all single oral doses (5–600 mg))
3: Nervous system disorders TEAE, events (SAD 400 mg) | Any event TEAE, events (SAD 600 mg)
2 (33.3) n (%): Any event TEAE, participants (SAD 400 mg) | Dysgeusia TEAE, participants (SAD 400 mg) | Nervous system disorders TEAE, participants (SAD 400 mg) | Any event TEAE, participants (SAD 600 mg)
0: Abdominal pain TEAE, events (SAD 5 mg) | Any event TEAE, events (SAD 5 mg) | Diarrhea TEAE, events (SAD 5 mg) | Dysgeusia TEAE, events (SAD 5 mg) | Gastrointestinal disorders TEAE, events (SAD 5 mg) | Headache TEAE, events (SAD 5 mg) | Hypoaesthesia oral TEAE, events (SAD 5 mg) | Infections and infestations TEAE, events (SAD 5 mg) | Insomnia TEAE, events (SAD 5 mg) | Nasopharyngitis TEAE, events (SAD 5 mg) | Nervous system disorders TEAE, events (SAD 5 mg) | Psychiatric disorders TEAE, events (SAD 5 mg) | Rash TEAE, events (SAD 5 mg) | Skin and subcutaneous tissue disorders TEAE, events (SAD 5 mg) | Tooth infection TEAE, events (SAD 5 mg) | Abdominal pain TEAE, events (SAD 20 mg) | Any event TEAE, events (SAD 20 mg) | Diarrhea TEAE, events (SAD 20 mg) | Dysgeusia TEAE, events (SAD 20 mg) | Gastrointestinal disorders TEAE, events (SAD 20 mg) | Headache TEAE, events (SAD 20 mg) | Hypoaesthesia oral TEAE, events (SAD 20 mg) | Infections and infestations TEAE, events (SAD 20 mg) | Insomnia TEAE, events (SAD 20 mg) | Nasopharyngitis TEAE, events (SAD 20 mg) | Nervous system disorders TEAE, events (SAD 20 mg) | Psychiatric disorders TEAE, events (SAD 20 mg) | Rash TEAE, events (SAD 20 mg) | Skin and subcutaneous tissue disorders TEAE, events (SAD 20 mg) | Tooth infection TEAE, events (SAD 20 mg) | Abdominal pain TEAE, events (SAD 60 mg) | Diarrhea TEAE, events (SAD 60 mg) | Dysgeusia TEAE, events (SAD 60 mg) | Gastrointestinal disorders TEAE, events (SAD 60 mg) | Headache TEAE, events (SAD 60 mg) | Hypoaesthesia oral TEAE, events (SAD 60 mg) | Insomnia TEAE, events (SAD 60 mg) | Nasopharyngitis TEAE, events (SAD 60 mg) | Nervous system disorders TEAE, events (SAD 60 mg) | Psychiatric disorders TEAE, events (SAD 60 mg) | Rash TEAE, events (SAD 60 mg) | Skin and subcutaneous tissue disorders TEAE, events (SAD 60 mg) | Abdominal pain TEAE, events (SAD 180 mg) | Any event TEAE, events (SAD 180 mg) | Diarrhea TEAE, events (SAD 180 mg) | Dysgeusia TEAE, events (SAD 180 mg) | Gastrointestinal disorders TEAE, events (SAD 180 mg) | Headache TEAE, events (SAD 180 mg) | Hypoaesthesia oral TEAE, events (SAD 180 mg) | Infections and infestations TEAE, events (SAD 180 mg) | Insomnia TEAE, events (SAD 180 mg) | Nasopharyngitis TEAE, events (SAD 180 mg) | Nervous system disorders TEAE, events (SAD 180 mg) | Psychiatric disorders TEAE, events (SAD 180 mg) | Rash TEAE, events (SAD 180 mg) | Skin and subcutaneous tissue disorders TEAE, events (SAD 180 mg) | Tooth infection TEAE, events (SAD 180 mg) | Diarrhea TEAE, events (SAD 400 mg) | Hypoaesthesia oral TEAE, events (SAD 400 mg) | Infections and infestations TEAE, events (SAD 400 mg) | Insomnia TEAE, events (SAD 400 mg) | Nasopharyngitis TEAE, events (SAD 400 mg) | Psychiatric disorders TEAE, events (SAD 400 mg) | Rash TEAE, events (SAD 400 mg) | Skin and subcutaneous tissue disorders TEAE, events (SAD 400 mg) | Tooth infection TEAE, events (SAD 400 mg) | Abdominal pain TEAE, events (SAD 600 mg) | Diarrhea TEAE, events (SAD 600 mg) | Dysgeusia TEAE, events (SAD 600 mg) | Headache TEAE, events (SAD 600 mg) | Nervous system disorders TEAE, events (SAD 600 mg) | Rash TEAE, events (SAD 600 mg) | Skin and subcutaneous tissue disorders TEAE, events (SAD 600 mg) | Tooth infection TEAE, events (SAD 600 mg)
1: Any event TEAE, events (SAD 60 mg) | Infections and infestations TEAE, events (SAD 60 mg) | Tooth infection TEAE, events (SAD 60 mg) | Abdominal pain TEAE, events (SAD 400 mg) | Gastrointestinal disorders TEAE, events (SAD 400 mg) | Headache TEAE, events (SAD 400 mg) | Gastrointestinal disorders TEAE, events (SAD 600 mg) | Hypoaesthesia oral TEAE, events (SAD 600 mg) | Infections and infestations TEAE, events (SAD 600 mg) | Insomnia TEAE, events (SAD 600 mg) | Nasopharyngitis TEAE, events (SAD 600 mg) | Psychiatric disorders TEAE, events (SAD 600 mg)
1 (16.7) n (%): Any event TEAE, participants (SAD 60 mg) | Infections and infestations TEAE, participants (SAD 60 mg) | Tooth infection TEAE, participants (SAD 60 mg) | Abdominal pain TEAE, participants (SAD 400 mg) | Gastrointestinal disorders TEAE, participants (SAD 400 mg) | Headache TEAE, participants (SAD 400 mg) | Gastrointestinal disorders TEAE, participants (SAD 600 mg) | Hypoaesthesia oral TEAE, participants (SAD 600 mg) | Infections and infestations TEAE, participants (SAD 600 mg) | Insomnia TEAE, participants (SAD 600 mg) | Nasopharyngitis TEAE, participants (SAD 600 mg) | Psychiatric disorders TEAE, participants (SAD 600 mg)
0 n (%): Abdominal pain TEAE, participants (SAD 5 mg) | Any event TEAE, participants (SAD 5 mg) | Diarrhea TEAE, participants (SAD 5 mg) | Dysgeusia TEAE, participants (SAD 5 mg) | Gastrointestinal disorders TEAE, participants (SAD 5 mg) | Headache TEAE, participants (SAD 5 mg) | Hypoaesthesia oral TEAE, participants (SAD 5 mg) | Infections and infestations TEAE, participants (SAD 5 mg) | Insomnia TEAE, participants (SAD 5 mg) | Nasopharyngitis TEAE, participants (SAD 5 mg) | Nervous system disorders TEAE, participants (SAD 5 mg) | Psychiatric disorders TEAE, participants (SAD 5 mg) | Rash TEAE, participants (SAD 5 mg) | Skin and subcutaneous tissue disorders TEAE, participants (SAD 5 mg) | Tooth infection TEAE, participants (SAD 5 mg) | Abdominal pain TEAE, participants (SAD 20 mg) | Any event TEAE, participants (SAD 20 mg) | Diarrhea TEAE, participants (SAD 20 mg) | Dysgeusia TEAE, participants (SAD 20 mg) | Gastrointestinal disorders TEAE, participants (SAD 20 mg) | Headache TEAE, participants (SAD 20 mg) | Hypoaesthesia oral TEAE, participants (SAD 20 mg) | Infections and infestations TEAE, participants (SAD 20 mg) | Insomnia TEAE, participants (SAD 20 mg) | Nasopharyngitis TEAE, participants (SAD 20 mg) | Nervous system disorders TEAE, participants (SAD 20 mg) | Psychiatric disorders TEAE, participants (SAD 20 mg) | Rash TEAE, participants (SAD 20 mg) | Skin and subcutaneous tissue disorders TEAE, participants (SAD 20 mg) | Tooth infection TEAE, participants (SAD 20 mg) | Abdominal pain TEAE, participants (SAD 60 mg) | Diarrhea TEAE, participants (SAD 60 mg) | Dysgeusia TEAE, participants (SAD 60 mg) | Gastrointestinal disorders TEAE, participants (SAD 60 mg) | Headache TEAE, participants (SAD 60 mg) | Hypoaesthesia oral TEAE, participants (SAD 60 mg) | Insomnia TEAE, participants (SAD 60 mg) | Nasopharyngitis TEAE, participants (SAD 60 mg) | Nervous system disorders TEAE, participants (SAD 60 mg) | Psychiatric disorders TEAE, participants (SAD 60 mg) | Rash TEAE, participants (SAD 60 mg) | Skin and subcutaneous tissue disorders TEAE, participants (SAD 60 mg) | Abdominal pain TEAE, participants (SAD 180 mg) | Any event TEAE, participants (SAD 180 mg) | Diarrhea TEAE, participants (SAD 180 mg) | Dysgeusia TEAE, participants (SAD 180 mg) | Gastrointestinal disorders TEAE, participants (SAD 180 mg) | Headache TEAE, participants (SAD 180 mg) | Hypoaesthesia oral TEAE, participants (SAD 180 mg) | Infections and infestations TEAE, participants (SAD 180 mg) | Insomnia TEAE, participants (SAD 180 mg) | Nasopharyngitis TEAE, participants (SAD 180 mg) | Nervous system disorders TEAE, participants (SAD 180 mg) | Psychiatric disorders TEAE, participants (SAD 180 mg) | Rash TEAE, participants (SAD 180 mg) | Skin and subcutaneous tissue disorders TEAE, participants (SAD 180 mg) | Tooth infection TEAE, participants (SAD 180 mg) | Diarrhea TEAE, participants (SAD 400 mg) | Hypoaesthesia oral TEAE, participants (SAD 400 mg) | Infections and infestations TEAE, participants (SAD 400 mg) | Insomnia TEAE, participants (SAD 400 mg) | Nasopharyngitis TEAE, participants (SAD 400 mg) | Psychiatric disorders TEAE, participants (SAD 400 mg) | Rash TEAE, participants (SAD 400 mg) | Skin and subcutaneous tissue disorders TEAE, participants (SAD 400 mg) | Tooth infection TEAE, participants (SAD 400 mg) | Abdominal pain TEAE, participants (SAD 600 mg) | Diarrhea TEAE, participants (SAD 600 mg) | Dysgeusia TEAE, participants (SAD 600 mg) | Headache TEAE, participants (SAD 600 mg) | Nervous system disorders TEAE, participants (SAD 600 mg) | Rash TEAE, participants (SAD 600 mg) | Skin and subcutaneous tissue disorders TEAE, participants (SAD 600 mg) | Tooth infection TEAE, participants (SAD 600 mg)
No participants: Grade ≥ 3 TEAE, treatment-emergent SAEs, TEAEs leading to discontinuation, AESIs (SAD)

Source: PMC12166256 (Clinical Pharmacology and Therapeutics, 2025)
